Test results from ChEMBL document CHEMBL3400098, “Aza follow-ups to BI 207524, a thumb pocket 1 HCV NS5B polymerase inhibitor. Part 1: Mitigating the genotoxic liability of an aniline metabolite” (Bioorg Med Chem Lett, 2015).

Legend:
[1] = Permeability from apical to basolateral side of human Caco2 cells; type: ADME, cell-based; conditions: Caco-2, read-out: permeability
Procedure, shortened: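 Caco-2 permeability measured in the apical-to-basolateral direction, reported in cm/s.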

[2] = Inhibition of Hepatitis C virus genotype 1b C-terminal truncated NS5B RNA dependent RNA polymerase delta21 expressed in Escherichia coli by scintillation proximity assay; parameters: species or system Hepatitis C virus subtype 1b
Procedure, shortened: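 Biochemical polymerase inhibition using a C-terminally truncated GT1b NS5BΔ21 construct. Values are the mean of duplicate measurements (n ≥ 2).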

[3] = Half life in rat liver microsomes at 2 uM; type: ADME
Procedure, shortened: (§1)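 Stability in liver microsomes with 2 µM initial compound concentration; half-life recorded.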

[4] = Cytotoxicity against human HuH7 cells assessed as reduction in cell viability by MTT assay; type: cell-based; conditions: Huh-7 cells, read-out: TC50 (the source's name)
Procedure, shortened: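 Cytotoxicity (TC50) measured by MTT read-out in the Huh-7 cell line.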

[5] = Plasma concentration in rat at 4 mg/kg, po as cassette dosing measured at 2 hrs post dose; type: ADME, organism-based; parameters: dose 4 mg/kg, route oral
Procedure, shortened: (§2)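 Cassette dosing: a mixture of 4 compounds, each at 4 mg/kg, given orally to 2 fasted rats in 0.5% methylcellulose, 0.3% Tween-80 and 1% NMP. Plasma sampled at 1 and 2 h. Liver/plasma ratio determined at 2 h.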

[6] = Half life in human liver microsomes at 2 uM; type: ADME; procedure, shortened: as §1
Hepatitis C virus [7] = assay: Antiviral activity against Hepatitis C virus genotype 1b infected in human Huh cells assessed as inhibition of viral replication by luciferase reporter assay; type: functional, cell-based, Hepacivirus hominis
Procedure, shortened: (§3)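 HCV replicon EC50 determined in duplicate, using either a GT1b luciferase reporter read-out or RT-PCR quantification of replicon RNA.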

[8] = Plasma concentration in rat at 4 mg/kg, po as cassette dosing measured at 1 hr post dose; type: ADME, organism-based; parameters: dose 4 mg/kg, route oral; procedure, shortened: as §2
Hepatitis C virus [9] = assay: Antiviral activity against Hepatitis C virus genotype 1a infected in human Huh cells assessed as inhibition of viral replication by RT-PCR-based replicon assay; type: functional, cell-based, Hepacivirus hominis; conditions: subtype 1a; procedure, shortened: as §3
[10] = Lipophilicity, log D of the compound at pH 7.4; type: physicochemical; conditions: buffer
[11] = Ratio of drug up take in liver to plasma of rat at 4 mg/kg, po as cassette dosing measured at 2 hrs post dose; type: ADME, organism-based; parameters: dose 4 mg/kg, route oral; procedure, shortened: as §2
Salmonella typhimurium [12] = assay: Mutagenic activity in Salmonella typhimurium at 315 to 5000 ug/plate by Ames test in absence of S9 fraction; type: toxicity, organism-based; conditions: salmonella enterica subsp. enterica serovar typhimurium
Procedure, shortened: (§4)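 Ames test on the free carboxylic acid forms using multiple strains and strain TA100 of Salmonella typhimurium, at 315–5000 µg per plate, run with and without S9 metabolic activation.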

Salmonella typhimurium [13] = assay: Mutagenic activity in Salmonella typhimurium at 315 to 5000 ug/plate by Ames test in presence of S9 fraction; type: toxicity, organism-based; conditions: salmonella enterica subsp. enterica serovar typhimurium; procedure, shortened: as §4

SMILES	Papp A→B [1]	IC50 [2]	half-life at 2 µM [3]	concentration at 2 h [5]	half-life at 2 µM [6]	EC50 (Hepatitis C virus [7])	concentration at 1 h [8]	EC50 (Hepatitis C virus [9])	logD [10]	Kp at 2 h [11]	CC50 [4]	Activity (Salmonella typhimurium [12])	Activity (Salmonella typhimurium [13])
CCOc1nc(NC(=O)C2(NC(=O)c3ccc4c(C5CCCC5)c(-c5ncc(Cl)cn5)n(C)c4c3)CCC2)cnc1/C=C/C(=O)O	130 nm/s	0.1 µM	> 5 h	0.9 µM	2.43 h	0.02 µM	2.1 µM	0.034 µM	–	5	> 10 µM	–	–
CCOc1nc(N)ccc1/C=C/C(=O)O	–	–	–	–	–	–	–	–	–	–	–	Non-toxic	Non-toxic
CCOc1nc(N)cnc1/C=C/C(=O)O	–	–	–	–	–	–	–	–	–	–	–	Non-toxic	Non-toxic

Continued, in another order:

Papp A→B [1]	IC50 [2]	half-life at 2 µM [3]	concentration at 2 h [5]	half-life at 2 µM [6]	EC50 (Hepatitis C virus [7])	concentration at 1 h [8]	EC50 (Hepatitis C virus [9])	logD [10]	Kp at 2 h [11]	SMILES	CC50 [4]	Activity (Salmonella typhimurium [12])	Activity (Salmonella typhimurium [13])
43 nm/s	0.063 µM	> 5 h	0.03 µM	3.98 h	0.04 µM	0.1 µM	0.089 µM	–	–	CCOc1nc(NC(=O)C2(NC(=O)c3ccc4c(C5CCCC5)c(-c5ncc(Cl)cn5)n(C)c4c3)CCC2)ncc1/C=C/C(=O)O	> 10 µM	–	–
16 nm/s	0.08 µM	3.78 h	–	2.27 h	0.36 µM	–	–	3.4	–	CCOc1cc(NC(=O)C2(NC(=O)c3ccc4c(C5CCCC5)c(-c5ncc(Cl)cn5)n(C)c4c3)CCC2)nnc1/C=C/C(=O)O	> 10 µM	–	–
